Bioassay records (PubChem BioAssay)
A selection: hits, their analogues and other compounds. The true share with any hit is near 1.9%.
PLCb3 inh – blocks human PLC-beta3 enzyme activity | Q01970 | Purified PLC-beta3, fluorogenic substrate, fluorescence | inhibition, % at 12.2 µM | actives 0.18% (n = 370,000) | AID 720704;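 also: 0% = median of compound wells on plate and 100% = full blocker control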
HGIII-sPLA2 inh – Blocks human group III sPLA2 activity | Q9NZ20 | QFRET BODIPY PC-A2 liposome hydrolysis, fluorescence | inhibition, % at 12.2 µM | actives 0.56% (n = 370,000) | AID 743126;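 active = inhibition above mean plus 3 SD of compounds lying within the high and low control bounds, cut at about 19% in these data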;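 also: 0% = median of test compound wells and 100% = no enzyme DMSO wells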
Tb MetRS inh – Trypanosoma brucei MetRS inhibition; purified T. brucei MetRS, ATP depletion, Kinase-Glo luminescence; inhibition, % at 11.9 µM; actives 0.4% (n = 360,000); AID 624268;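 active = inhibition above a per-plate cutoff of the control wells' mean inhibition plus 3 SD, cut at about 5.5% in these data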;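 also: 0% = DMSO wells median and 100% = median of wells with control inhibitor compound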
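Test system – parasite MetRS enzyme · Reagent – substrates ATP, L-methionine and bulk Escherichia coli tRNA · Doses – 11.9 µM compound single dose, 0.9% DMSO · Times – 15 min enzyme-compound preincubation, 2 h reaction, 10 min detection, 25 °C · Signal – Kinase-Glo luminescence, ATP depletion format · Controls – DMSO-only wells as low control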
PLCg1 inh – inhibitors of human phospholipase C gamma1. purified PLC-gamma1, fluorogenic substrate, fluorescence. actives 0.84% (n = 370,000). inhibition, % at 12.2 µM; in the data active = inhibition above about 9.5%
PLCg1 ctr – PLC-gamma1 inhibition, counter-screen for PLC-beta3 hits; shares compounds with PLCg1 inh; purified PLC-gamma1, fluorogenic substrate, fluorescence; inhibition, % at 12.3 µM; actives 3.1% (n = 3,300); AID 743258; in the data active = inhibition above about 9.5%
PLCbeta3 conf – human PLC-beta3 inhibition, confirmation; actives 1% (n = 3,300); AID 743261; purified PLC-beta3, fluorogenic substrate fluorescence; inhibition, % at 12.3 µM; shares compounds with PLCg1 inh
An asterisk follows results filed as active; nt = not tested or not shown. Rule as the data show it, unless noted: active = inhibition above about 11%; inactive = the rest.

SMILES	PLCb3 inh	HGIII-sPLA2 inh	Tb MetRS inh	PLCg1 inh	PLCg1 ctr	PLCbeta3 conf
CCCCOCCCNC(=O)c1ccc(OCC)cc1	2	-4	-1	10*	-4	-2
COc1ccc(CSc2nc3ccccc3[nH]2)cc1	3	-4	-2	2	nt	nt
Fc1ccccc1N1CCN(CC2CC3C=CC2C3)CC1 (stereo not given)	11*	3	0	12*	-3	0
Cc1noc(C)c1S(=O)(=O)Nc1ccc2c(c1)C(=O)N([C@H](C)CO)C[C@H](C)[C@H](CN(C)C(=O)NC(C)C)OCCCC[C@@H](C)O2	8	7	1	11*	-1	0
C=CCCC(=O)N1CCCC(Cc2cccc(Cl)c2)(C(=O)OCC)C1 (stereo not given)	2	-1	-2	12*	-3	-7
O=C(/C=C/c1ccco1)NC(=S)Nc1cccc(C(=O)O)c1	-12	-4	0	19*	19*	-6
CCc1nnc(N/N=C/c2c(F)cccc2Cl)n1N	3	5	1	14*	-9	-4
COc1ccc(C(c2nnnn2C(C)(C)C)N2CCN(C/C=C/c3ccccc3)CC2)cc1 (stereo not given)	5	-5	0	11*	-4	-3
O=C(O)CC(Cc1ccc(Cl)cc1)C(=O)Nc1cc(Cl)ccc1Cl (stereo not given)	0	-28	1	12*	-6	-6
CC(C)[C@@H](C)/C=C/[C@@H](C)[C@H]1CC[C@@H]2[C@]1(C)CCC1[C@]23C=C[C@]2(C[C@@H](O)CC[C@]12C)N(c1ccc(Br)cn1)O3 (stereo not given in full)	-6	8	nt	9.9*	-1	1
CC(C)CN1CN2CCc3ccccc3C2CS1(=O)=O (stereo not given)	0	0	nt	0	nt	nt
COc1cccc(C(=O)NC2CC3CCCC(C2)N3CC(=O)Nc2ccccc2)c1 (stereo not given)	8	-16	-1	4	nt	nt
Cc1ccc(CN2CCN(/N=C/c3sccc3C)CC2)c(C)c1	7	13	0	11*	0	0
Cc1ccc(S(=O)(=O)N2CCCc3nc(-c4ccccc4)ccc32)cc1	-4	-3	nt	1	nt	nt
COC(=O)[C@]12C[C@H](CC(=O)N3CCCC3)C(=O)N(Cc3cccc4ccccc34)C1=C[C@H](COCc1ccccc1)O[C@@H]2C	3	4	nt	9.5*	4	7
Cc1ccccc1C(=O)N1CCC(C(=O)NC2CCCCCC2)CC1	-9	10	-1	-2	nt	nt
CN(CC#CC1=CCCCC1)/C(N)=N/C(=O)OCc1ccccc1	2	-5	nt	2	nt	nt
c1ccc(-c2nc3ccccc3nc2-c2ccc(CN3CCC4(CC3)CNc3ccccc34)cc2)cc1	-5	11	nt	-3	nt	nt
CC(COc1cccc(Cl)c1)CN1CCC(C(O)(c2ccccc2)c2ccccc2)CC1 (stereo not given)	3	-19	nt	5	nt	nt
O=C(CCc1ccccc1)N1CCCC(Nc2ccc(F)cc2)C1 (stereo not given)	1	-7	0	11*	-1	2
Cc1cc2nc(/C(C#N)=C\c3ccc(-c4ccccc4C(=O)O)o3)[nH]c2cc1C	-35	-2	-1	-24	nt	nt
CC(C)Oc1ccc(-c2csc(N3CCC(C(N)=O)CC3)n2)cc1	-5	12	nt	3	nt	nt
N/C(CSc1ncccc1C(F)(F)F)=N\O	-2	5	0	9.8*	1	4
C[C@@H]1CN([C@@H](C)CO)C(=O)CCCn2cc(nn2)CO[C@H]1CN(C)S(C)(=O)=O	3	-1	nt	2	nt	nt
CCN(CC(=O)Nc1ccc2c(c1)OCCO2)C(=O)COc1cc(C)ccc1Cl	5	-12	0	12*	-8	-2
SMILES	PLCb3 inh	HGIII-sPLA2 inh	Tb MetRS inh	PLCg1 inh	PLCg1 ctr	PLCbeta3 conf
CCCC1CCC2(CCCN2CCOC(=O)Nc2ccc(F)cc2)CC1 (stereo not given)	-1	-19	nt	1	nt	nt
O=C(Cn1c(NCCCO)nc2ccccc21)c1ccc(Br)cc1	12*	-31	0	7	1	3
O=C(Nc1ccc(F)cc1)OC[C@@H]1CSCCS(=O)(=O)N1	2	13	nt	2	nt	nt
COC(=O)[C@@]12CCCCC=C1N(CCc1ccc(Cl)cc1)C(=O)[C@H]2CC(=O)NCc1cccc(C(F)(F)F)c1	-2	-11	nt	0	nt	nt
O=C(CSc1nc2ccccc2n1Cc1ccccc1Cl)NN=C/C(Br)=C/c1ccccc1	-1	-7	nt	-1	nt	nt
N#Cc1ccc(Cn2ccc3ccc(-c4ccc5ccn(Cc6ccccc6)c5c4)cc32)cc1	-88	4	nt	-64	nt	nt
O=C(Nc1nc(-c2ccc(F)cc2)cs1)C1CCCO1 (stereo not given)	3	-6	0	12*	-3	-2
Cc1ccccc1CN1CCCCC(NC(=O)Cc2cccs2)C1=O (stereo not given)	5	0	nt	4	nt	nt
CN1[C@H](Cc2ccccc2)COc2cccc(F)c2S1(=O)=O	0	-4	nt	-1	nt	nt
CCCC/C=C1/[C@@H](C(C)C)N(Cc2ccc3c(c2)OCO3)C2=N[C@H](c3ccccc3)CC(=O)N21	11*	6	nt	8	2	0
O=C(c1cccc([N+](=O)[O-])c1)n1nc(-c2ccccc2)nc1NCc1ccccc1	1	1	-1	1	nt	nt
Cc1ccc(SCCN2CCC(C(C)(C)C)CCC2=O)cc1 (stereo not given)	6	-1	0	4	nt	nt
O=S1(=O)CCC(N(N=Cc2ccco2)c2ccccc2)C1 (stereo not given)	2	-5	nt	5	nt	nt
COc1ccc(CCN(C)C(=O)CN2C(=O)NC3(CCCc4ccccc43)C2=O)cc1OC (stereo not given)	-4	-1	0	12*	-8	-74
O=S1(=O)c2ccc(N3CCC[C@@H]3CO)cc2O[C@@H]2CCN1C2	-4	0	nt	-4	nt	nt
O=C1CCCC(O)=C1N=Nc1ccc(C(=O)O)cc1	2	2	0	13*	8	7
COC(=O)[C@]1(CC(C)C)NC=C(C(=O)c2ccccc2)[C@@H]1c1cccc(C(F)(F)F)c1	-5	-40	nt	-4	nt	nt
COC(=O)[C@@H](NC(=O)Nc1ccc2c(c1)OCCO2)C(C)C	2	0	-2	10*	0	0
CCOCCCNC(=O)/C(C#N)=C/c1cc(OC)c(O)c([N+](=O)[O-])c1	8	8	0	13*	-2	-1
Cc1ccc(C)c(Cn2c(C(C)O)nc3ccccc32)c1 (stereo not given)	2	-5	-1	11*	-1	3
COc1cc(NS(=O)(=O)c2ccc(NC(=S)NC(=O)COc3ccccc3OC)cc2)nc(OC)n1	-4	6	0	14*	-3	-7
O=C(CSc1ccc(-c2nc3ccccc3[nH]2)cn1)Nc1ccc2c(c1)OCCO2	nt	nt	2	nt	nt	nt
